Reference: publication PMC4430358 (Bioorganic & medicinal chemistry letters, 2015)
“Also recorded” adds a separate entry of the source.

Assays:
Rat pharmacokinetics = assay type: in vivo; details: 1 mg/kg oral gavage in neat Labrasol; for plasma levels after oral gavage: LLOQ approximately 20 nM
[1] = Solubility in aqueous systems; assay type: physicochemical
Sprague-Dawley rats = experiment: Ozone rat model of pulmonary inflammation; assay type: in vivo; details: 1 mg/kg IV at t = 0, 5 and 9 h; 1 ppm ozone 4 h; BALF at 24 h
Procedure, shortened: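 Sprague-Dawley rats, n = 4 per cohort, given IV vehicle (negative and positive groups) or test compound at 1 mg/kg at t = 0. They were then exposed to air (negative) or 1 ppm ozone for 4 h and redosed at 5 and 9 h. At 24 h rats were sacrificed and BALF collected. Cells were spun down, Wright-Giemsa stained and counted. BALF protein was measured by Bradford assay.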

[2] = Metabolic stability in rat liver microsomes; assay type: in vitro ADME
Procedure, shortened: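 Test compound at 1 μM incubated with isolated rat liver microsomes for 60 min at 37 °C. Samples analysed by LC-MS at 0 and 60 min. Result expressed as percent parent remaining at 60 min.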

CXCR2 = target: T1, CXCR2 (Homo sapiens, UniProt P25025); experiment: PathHunter β-arrestin assay; assay type: cell-based
T1 sequence (P25025 1-360): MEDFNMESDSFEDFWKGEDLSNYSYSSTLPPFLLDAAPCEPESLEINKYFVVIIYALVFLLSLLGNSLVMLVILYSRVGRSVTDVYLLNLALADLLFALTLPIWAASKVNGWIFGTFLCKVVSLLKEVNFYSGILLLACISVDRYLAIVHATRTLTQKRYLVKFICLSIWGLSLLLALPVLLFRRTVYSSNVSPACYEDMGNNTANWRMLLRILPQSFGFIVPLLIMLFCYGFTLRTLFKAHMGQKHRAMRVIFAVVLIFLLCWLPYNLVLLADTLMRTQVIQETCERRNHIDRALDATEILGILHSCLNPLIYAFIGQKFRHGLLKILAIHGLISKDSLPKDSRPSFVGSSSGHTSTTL

[3] = Metabolic stability in monkey liver microsomes; assay type: in vitro ADME; details: Microsome stability (% remaining @ 60 min) monkey, 37°C, LC-MS
[4] = test system: GROα-mediated intracellular calcium release in isolated human PMNs; experiment: Inhibition of GROα-mediated intracellular calcium release in isolated human PMNs; assay type: cell-based; details: for fold drop in activity relative to compound 5: PMN calcium release assay; for activity in the PMN assay: compared to compound 5
healthy subjects = details: clinical evaluation; cited from earlier work

Structure (SMILES): O=C(Nc1ccc(F)cc1)c1ccc(SCc2ccccc2B(O)O)nc1 [Compound 5]
- Rat PK AUC Oral (Rat pharmacokinetics): <LLOQ
- plasma levels after oral gavage (Rat pharmacokinetics): < 20 nM
- solubility in aqueous systems [1]: insolubility in aqueous systems

Structure (SMILES): O=C(Nc1ccc(F)cc1)c1ccc(SCc2cc(OC(F)(F)F)ccc2B(O)O)nc1 [Compound 6, 6-(2-boronic acid-5-trifluoromethoxy-benzylsulfanyl)-N-(4-fluoro-phenyl)-nicotinamide]
- PMN influx to the lungs (BALF) (Sprague-Dawley rats): significantly decreased PMN influx to the lungs to near undetectable levels; also recorded: potent inhibition of PMN recruitment; also recorded: potent inhibition of neutrophil influx
- macrophage influx (BALF) (Sprague-Dawley rats): significantly decreased
- remaining at 1 h, 1 μM [2]: > 90%
- Rat PK AUC Oral (Rat pharmacokinetics): <LLOQ
- plasma levels after oral gavage (Rat pharmacokinetics): < 20 nM
- solubility in aqueous systems [1]: insolubility in aqueous systems
- mode of action (CXCR2): full antagonist
- remaining at 1 h, 1 μM [3]: > 90%

Structure (SMILES): O=C(Nc1ccc(F)cc1)c1ccc(SCc2cccc(B(O)O)c2)nc1 [Compound 8]
- fold drop in activity relative to compound 5 [4]: 30 fold

Structure (SMILES): O=C(Nc1ccc(F)cc1)c1ccc(SCCCCB(O)O)nc1 [Compound 10]
- fold drop in activity relative to compound 5 [4]: 18 fold

Structure (SMILES): O=C(Nc1ccc(F)cc1)c1ccc(SCCc2ccccc2B(O)O)nc1 [Compound 11]
- fold drop in activity relative to compound 5 [4]: 10 fold

Structure (SMILES): COc1cc(CSc2ccc(C(=O)Nc3ccc(F)cc3)cn2)c(B(O)O)cc1OC [Compound 12]
- activity in the PMN assay [4]: complete lack of activity

Structure (SMILES): O=C(Nc1ccc(F)cc1)c1ccc(SCc2cc3c(cc2B(O)O)OCO3)nc1 [Compound 13]
- activity in the PMN assay [4]: complete lack of activity

Structure (SMILES): COc1ccc(B(O)O)c(CSc2ccc(C(=O)Nc3ccc(F)cc3)cn2)c1 [Compound 14]
- fold drop in activity relative to compound 5 [4]: 2 fold

Structure (SMILES): O=C(Nc1ccc(F)cc1)c1ccc(SCc2cc(F)ccc2B(O)O)nc1 [Compound 15]
- activity in the PMN assay [4]: equipotent

Structure (SMILES): CC[C@@H](Nc1c(Nc2cccc(C(=O)N(C)C)c2O)c(=O)c1=O)c1ccc(C)o1 [navarixin]
- ozone inhalation-induced sputum PMN recruitment (healthy subjects): inhibited
